What is called MIC is the lowest concentration that inhibits growth of the organism. One may read the IC50 as the point on the concentration scale where inhibition reaches its midpoint.

The source of these data is ChEMBL document CHEMBL1141691, “Synthesis and antibacterial activity of the C-7 side chain of 3-aminoquinazolinediones” (Bioorg Med Chem Lett, 2008).

Test [1] has as its system Escherichia coli. Put plainly: Antibacterial activity against wild-type Escherichia coli MC4100 by microbroth dilution susceptibility assay. The format is functional. An outline of the steps: (§1)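 MIC determined by standard broth microdilution following CLSI (formerly NCCLS) guidelines. Value is the lowest concentration inhibiting bacterial growth.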
Test [2] relates to Escherichia coli. Put plainly: Antibacterial activity against TolC knock-out Escherichia coli by microbroth dilution susceptibility assay. The format is functional. An outline of the steps:
as §1
(Broth dilution looks for growth in wells or tubes with falling amounts of substance.)

The next test concerns Enterococcus faecalis. Put plainly: Antibacterial activity against Enterococcus faecalis MGH-2 by microbroth dilution susceptibility assay. The format is functional. The procedure, abridged: as §1
The subject of the next test is Staphylococcus aureus. Put plainly: Antibacterial activity against Staphylococcus aureus 29213 by microbroth dilution susceptibility assay. The format is functional. The procedure, abridged: as §1
The subject of the next test is Streptococcus pyogenes. Put plainly: Antibacterial activity against Streptococcus pyogenes C203 by microbroth dilution susceptibility assay. The test is classed as functional. The procedure, abridged:
as §1

A short description of test [3]: Inhibition of Escherichia coli DNA gyrase.

Each structure is given as a SMILES string. Converted amounts (≈) assume the structure as drawn.

On to `Cc1c(N2CCC(N)C2)c(F)cc2c(=O)n(N)c(=O)n(C3CC3)c12` (stereo unspecified), for which the MIC in the test with Escherichia coli [1] was 1 µg/mL (≈ 3 µM); in the test on Escherichia coli [2] it was 0.25 µg/mL (≈ 0.75 µM); against Enterococcus faecalis, 8 µg/mL (≈ 24 µM); in the test on Staphylococcus aureus, 8 µg/mL (≈ 24 µM); with Streptococcus pyogenes, 1 µg/mL (≈ 3 µM). The IC50 in test [3] came to 200 nM.

With `Cc1c(N2CC[C@@H]([C@H](C)N)C2)c(F)cc2c(=O)n(N)c(=O)n(C3CC3)c12`, the minimal inhibitory concentration (MIC) came to 0.5 µg/mL (≈ 1.38 µM) in the test on Escherichia coli [1]; 0.03 µg/mL (≈ 0.083 µM) in the test with Escherichia coli [2]; 0.06 µg/mL (≈ 0.166 µM) against Enterococcus faecalis; 0.13 µg/mL (≈ 0.36 µM) against Staphylococcus aureus; 0.015 µg/mL (≈ 0.0415 µM) with Streptococcus pyogenes. Besides, the IC50 in test [3] was determined as 200 nM.

In the case of `Cc1c(N2CCC(CN)C2)c(F)cc2c(=O)n(N)c(=O)n(C3CC3)c12` (stereo unspecified), the MIC against Escherichia coli [1] turned out to be 2 µg/mL (≈ 5.76 µM); in the test on Escherichia coli [2] it was 0.13 µg/mL (≈ 0.374 µM); against Enterococcus faecalis it was 0.5 µg/mL (≈ 1.44 µM); with Staphylococcus aureus, 0.5 µg/mL (≈ 1.44 µM); in the test with Streptococcus pyogenes, 0.06 µg/mL (≈ 0.173 µM). Besides, inhibition in test [3] was half-maximal at 400 nM (IC50).

Consider `Cc1c(N2CC[C@H]([C@H](C)N)C2)c(F)cc2c(=O)n(N)c(=O)n(C3CC3)c12`, for which the minimal inhibitory concentration (MIC) amounted to 4 µg/mL (≈ 11.1 µM) in the test on Escherichia coli [1]; 0.13 µg/mL (≈ 0.36 µM) against Escherichia coli [2]; 2 µg/mL (≈ 5.53 µM) in the test with Enterococcus faecalis; 2 µg/mL (≈ 5.53 µM) in the test on Staphylococcus aureus; 0.5 µg/mL (≈ 1.38 µM) in the test with Streptococcus pyogenes. Further, in test [3], half-maximal inhibition (IC50) was put at 600 nM.

As for `CN[C@@H](C)[C@@H]1CCN(c2c(F)cc3c(=O)n(N)c(=O)n(C4CC4)c3c2C)C1`, the minimum inhibitory concentration (MIC) against Escherichia coli [1] was 4 µg/mL (≈ 10.7 µM); in the test on Escherichia coli [2] it was 0.03 µg/mL (≈ 0.0799 µM); against Enterococcus faecalis, 0.13 µg/mL (≈ 0.346 µM); against Staphylococcus aureus, 0.5 µg/mL (≈ 1.33 µM); against Streptococcus pyogenes, 0.015 µg/mL (≈ 0.04 µM). Moreover, in test [3], the IC50 amounted to 200 nM.

As for `Cc1c(N2CCC(C(C)N)C2)c(F)cc2c(=O)n(N)c(=O)n(C3CC3)c12` (stereo unspecified), the minimal inhibitory concentration (MIC) with Escherichia coli [1] came to 4 µg/mL (≈ 11.1 µM); in the test on Escherichia coli [2], 0.25 µg/mL (≈ 0.692 µM); against Enterococcus faecalis it was 1 µg/mL (≈ 2.77 µM); in the test with Staphylococcus aureus, 0.5 µg/mL (≈ 1.38 µM); in the test on Streptococcus pyogenes, 0.03 µg/mL (≈ 0.083 µM). The same compound registered an IC50 in test [3] of 600 nM.

`CCN[C@@H](C)[C@@H]1CCN(c2c(F)cc3c(=O)n(N)c(=O)n(C4CC4)c3c2C)C1`: the minimum inhibitory concentration (MIC) was 8 µg/mL (≈ 20.5 µM) with Escherichia coli [1]; 0.13 µg/mL (≈ 0.334 µM) against Escherichia coli [2]; 0.25 µg/mL (≈ 0.642 µM) in the test with Enterococcus faecalis; 0.5 µg/mL (≈ 1.28 µM) in the test on Staphylococcus aureus; 0.13 µg/mL (≈ 0.334 µM) in the test on Streptococcus pyogenes. In test [3], this compound had an IC50 of 900 nM.

As to `Cc1c(N2CC[C@H]([C@@H](C)N)C2)c(F)cc2c(=O)n(N)c(=O)n(C3CC3)c12`, the MIC against Escherichia coli [1] was 2 µg/mL (≈ 5.53 µM); in the test with Escherichia coli [2], 0.13 µg/mL (≈ 0.36 µM); in the test with Enterococcus faecalis, 0.25 µg/mL (≈ 0.692 µM); against Staphylococcus aureus, 1 µg/mL (≈ 2.77 µM); against Streptococcus pyogenes, 0.25 µg/mL (≈ 0.692 µM). For the same compound, the 50% inhibitory concentration (IC50) in test [3] was 800 nM.

For `Cc1c(N2CCC(C(C)(C)N)C2)c(F)cc2c(=O)n(N)c(=O)n(C3CC3)c12` (stereo unspecified), the minimum inhibitory concentration (MIC) against Escherichia coli [1] worked out at 16 µg/mL (≈ 42.6 µM); in the test on Escherichia coli [2], 0.25 µg/mL (≈ 0.666 µM); against Enterococcus faecalis, 2 µg/mL (≈ 5.33 µM); with Staphylococcus aureus, 1 µg/mL (≈ 2.66 µM); in the test with Streptococcus pyogenes, 0.125 µg/mL (≈ 0.333 µM). Also, the half-inhibitory concentration (IC50) in test [3] is 1600 nM.

Take `Cc1c(N2CCC(C3(N)CC3)C2)c(F)cc2c(=O)n(N)c(=O)n(C3CC3)c12` (stereo unspecified): the minimum inhibitory concentration (MIC) in the test on Escherichia coli [1] turned out to be 2 µg/mL (≈ 5.36 µM); in the test on Escherichia coli [2], 0.03 µg/mL (≈ 0.0803 µM); against Enterococcus faecalis, 0.13 µg/mL (≈ 0.348 µM); with Staphylococcus aureus, 0.25 µg/mL (≈ 0.669 µM); in the test on Streptococcus pyogenes, 0.03 µg/mL (≈ 0.0803 µM). Further, the half-maximal inhibitory concentration (IC50) in test [3] is 800 nM.

Take `Cc1c(N2CCC(C(N)c3ccccc3)C2)c(F)cc2c(=O)n(N)c(=O)n(C3CC3)c12` (stereo unspecified): the minimum inhibitory concentration (MIC) is 4 µg/mL (≈ 9.45 µM) against Escherichia coli [1]; 0.06 µg/mL (≈ 0.142 µM) in the test with Escherichia coli [2]; 0.25 µg/mL (≈ 0.59 µM) with Enterococcus faecalis; 0.13 µg/mL (≈ 0.307 µM) in the test on Staphylococcus aureus; 0.03 µg/mL (≈ 0.0708 µM) in the test with Streptococcus pyogenes. The half-maximal inhibitory concentration (IC50) in test [3] was determined as 260 nM.

Turning to `Cc1c(N2CCCCC2)c(F)cc2c(=O)n(N)c(=O)n(C3CC3)c12`, the minimal inhibitory concentration (MIC) in the test with Escherichia coli [1] is more than 64 µg/mL; against Escherichia coli [2], 0.25 µg/mL (≈ 0.752 µM); against Enterococcus faecalis it was 4 µg/mL (≈ 12 µM); against Staphylococcus aureus it was 4 µg/mL (≈ 12 µM); against Streptococcus pyogenes, 4 µg/mL (≈ 12 µM). The compound further registered an IC50 in test [3] of 6300 nM.

As to `Cc1c(N2CCNCC2)c(F)cc2c(=O)n(N)c(=O)n(C3CC3)c12`, the MIC in the test with Escherichia coli [1] was determined as 4 µg/mL (≈ 12 µM); in the test on Escherichia coli [2], 1 µg/mL (≈ 3 µM); in the test on Enterococcus faecalis, 32 µg/mL (≈ 96 µM); against Staphylococcus aureus, 32 µg/mL (≈ 96 µM); in the test with Streptococcus pyogenes, 4 µg/mL (≈ 12 µM). In addition, it took 3100 nM to reach half-maximal inhibition in test [3] (IC50).

Consider `Cc1c(N2CCCC2)c(F)cc2c(=O)n(N)c(=O)n(C3CC3)c12`, for which the minimum inhibitory concentration (MIC) worked out at 16 µg/mL (≈ 50.3 µM) in the test with Escherichia coli [1]; 0.13 µg/mL (≈ 0.408 µM) against Escherichia coli [2]; 2 µg/mL (≈ 6.28 µM) against Enterococcus faecalis; 1 µg/mL (≈ 3.14 µM) against Staphylococcus aureus; 1 µg/mL (≈ 3.14 µM) in the test on Streptococcus pyogenes. This compound returned a half-inhibitory concentration (IC50) in test [3] of 1900 nM.

For the compound `Cc1c(N2CC[C@@H]([C@@H](C)N)C2)c(F)cc2c(=O)n(N)c(=O)n(C3CC3)c12`, the MIC against Escherichia coli [1] came to 2 µg/mL (≈ 5.53 µM); in the test with Escherichia coli [2], 0.13 µg/mL (≈ 0.36 µM); with Enterococcus faecalis, 0.5 µg/mL (≈ 1.38 µM); against Staphylococcus aureus it was 0.5 µg/mL (≈ 1.38 µM); with Streptococcus pyogenes it was 0.06 µg/mL (≈ 0.166 µM). Moreover, the concentration for half-maximal inhibition (IC50) in test [3] is 300 nM.

Consider `CCC(N)C1CCN(c2c(F)cc3c(=O)n(N)c(=O)n(C4CC4)c3c2C)C1` (stereo unspecified), for which the MIC with Escherichia coli [1] was 8 µg/mL (≈ 21.3 µM); in the test with Escherichia coli [2] it was 0.13 µg/mL (≈ 0.346 µM); in the test on Enterococcus faecalis it was 0.25 µg/mL (≈ 0.666 µM); against Staphylococcus aureus, 0.5 µg/mL (≈ 1.33 µM); with Streptococcus pyogenes, 0.03 µg/mL (≈ 0.0799 µM). In test [3], it took 400 nM to reach half-maximal inhibition (IC50).

On to `Cc1c(N2CCC(CCN)C2)c(F)cc2c(=O)n(N)c(=O)n(C3CC3)c12` (stereo unspecified), for which the minimal inhibitory concentration (MIC) with Escherichia coli [1] is 16 µg/mL (≈ 44.3 µM); against Escherichia coli [2] it was 0.5 µg/mL (≈ 1.38 µM); against Enterococcus faecalis, 4 µg/mL (≈ 11.1 µM); in the test on Staphylococcus aureus, 4 µg/mL (≈ 11.1 µM); in the test on Streptococcus pyogenes it was 0.125 µg/mL (≈ 0.346 µM). Besides, in test [3], the 50% inhibitory concentration (IC50) was determined as 1200 nM.

For `Cc1c(N2CCC2)c(F)cc2c(=O)n(N)c(=O)n(C3CC3)c12`, the MIC in the test with Escherichia coli [1] is more than 64 µg/mL; against Escherichia coli [2], 2 µg/mL (≈ 6.57 µM); in the test with Enterococcus faecalis, 64 µg/mL (≈ 210 µM); in the test on Staphylococcus aureus it was 32 µg/mL (≈ 105 µM); in the test on Streptococcus pyogenes, 64 µg/mL (≈ 210 µM). In test [3], this compound showed an IC50 of 12500 nM.

For `O=C(O)c1cn(C2CC2)c2cc(N3CCNCC3)c(F)cc2c1=O` [CIPROFLOXACIN], the MIC in the test on Enterococcus faecalis worked out at 0.4 µg/mL (≈ 1.21 µM); with Staphylococcus aureus, 0.5 µg/mL (≈ 1.51 µM); against Streptococcus pyogenes it was 2 µg/mL (≈ 6.04 µM).
